Experimental data from ChEMBL document CHEMBL2417469, “Synthesis of novel analogs of 2-pyrazoline obtained from [(7-chloroquinolin-4-yl)amino]chalcones and hydrazine as potential antitumor and antimalarial agents” (Eur J Med Chem, 2013).

What was measured:
Assay type in all cases: functional
[1] = tested on: ACHN; assay: Cytotoxicity against human ACHN cells after 48 hrs by SRB assay; conditions: for CC50: read-out: LC50 (the source's name)
How it was run: (§1)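 NCI 60-cell-line screen. Cells preincubated 24 h at 37 °C, 5% CO2; time-zero plates TCA-fixed. Compounds dissolved in DMSO and tested at five concentrations (100, 10, 1.0, 0.1, 0.01 µM) for 48 h continuous exposure. Adherent cells fixed with cold TCA (10% final), then SRB stained; absorbance at 515 nm. GI50, TGI and LC50 calculated from growth relative to time-zero and untreated controls.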

[2] = tested on: HL-60(TB); assay: Cytotoxicity against human HL-60(TB) cells after 48 hrs by SRB assay; conditions: HL-60, 48 h; how it was run: as §1
[3] = tested on: MDA-MB-435; assay: Cytotoxicity against human MDA-MB-435 cells after 48 hrs by SRB assay; conditions: MDA-MB-435, 48 h; how it was run: as §1
[4] = tested on: MOLT-4; assay: Cytotoxicity against human MOLT4 cells after 48 hrs by SRB assay; conditions: MOLT-4, 48 h; how it was run: as §1
[5] = tested on: MCF7; assay: Cytotoxicity against human MCF7 cells after 48 hrs by SRB assay; conditions: MCF7, 48 h; for CC50: read-out: LC50 (the source's name); how it was run: as §1
[6] = tested on: 786-0; assay: Cytotoxicity against human 786-0 cells after 48 hrs by SRB assay; conditions: 786-0, 48 h; how it was run: as §1
[7] = tested on: DU-145; assay: Cytotoxicity against human DU145 cells after 48 hrs by SRB assay; conditions: DU-145, 48 h; how it was run: as §1
[8] = tested on: A498; assay: Cytotoxicity against human A498 cells after 48 hrs by SRB assay; conditions: A498, 48 h; for CC50: read-out: LC50 (the source's name); how it was run: as §1
[9] = tested on: TK-10; assay: Cytotoxicity against human TK10 cells after 48 hrs by SRB assay; conditions: TK-10, 48 h
How it was run: (§2)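 NCI 60-cell screen. Cells grew 24 h (37 °C, 5% CO2) before compound was added. Compounds were in DMSO and diluted in medium with gentamicin, then tested at five levels (100, 10, 1.0, 0.1, 0.01 µM) with 48 h continuous exposure. Adherent cells were fixed with TCA (10% final) and stained with 0.4% SRB, absorbance read at 515 nm. A time-zero plate was included. LC50 is the concentration giving 50% loss of protein relative to time zero.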

[10] = tested on: NCI-H460; assay: Cytotoxicity against human NCI-H460 cells after 48 hrs by SRB assay; conditions: NCI-H460, 48 h; how it was run: as §1
[11] = tested on: MDA-MB-231; assay: Cytotoxicity against human MDA-MB-231 cells after 48 hrs by SRB assay; conditions: MDA-MB-231, 48 h; how it was run: as §1
[12] = tested on: M14; assay: Cytotoxicity against human M14 cells after 48 hrs by SRB assay; conditions: M14, 48 h; for CC50: read-out: LC50 (the source's name); how it was run: as §1
[13] = tested on: OVCAR-4; assay: Cytotoxicity against human OVCAR4 cells after 48 hrs by SRB assay; conditions: OVCAR-4, 48 h; how it was run: as §1
[14] = tested on: U-251; assay: Cytotoxicity against human U251 cells after 48 hrs by SRB assay; conditions: U-251, 48 h; for CC50: read-out: LC50 (the source's name); how it was run: as §2
[15] = tested on: OVCAR-5; assay: Cytotoxicity against human OVCAR5 cells after 48 hrs by SRB assay; conditions: OVCAR-5, 48 h; how it was run: as §1
[16] = tested on: PC-3; assay: Cytotoxicity against human PC3 cells after 48 hrs by SRB assay; conditions: PC-3, 48 h; how it was run: as §1
[17] = tested on: SNB-75; assay: Cytotoxicity against human SNB75 cells after 48 hrs by SRB assay; conditions: SNB-75, 48 h; how it was run: as §2
[18] = tested on: HCT-15; assay: Cytotoxicity against human HCT15 cells after 48 hrs by SRB assay; conditions: HCT-15, 48 h; how it was run: as §1
[19] = tested on: UO-31; assay: Cytotoxicity against human UO31 cells after 48 hrs by SRB assay; conditions: UO-31, 48 h; how it was run: as §2
[20] = tested on: SF-295; assay: Cytotoxicity against human SF295 cells after 48 hrs by SRB assay; conditions: SF-295, 48 h; how it was run: as §1
[21] = tested on: Plasmodium falciparum; assay: Antimalarial activity against Plasmodium falciparum NF54 infected in human serum at 20 ug/ml after 48 hrs by fluorometric method
How it was run: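 Asynchronous P. falciparum NF54 at 1.5–2% parasitemia, 5% hematocrit in RPMI with 10% human serum, exposed 48 h at 37 °C under 90% N2/5% CO2/5% O2 at the stated concentration; parasite DNA stained with ethidium bromide after proteinase K lysis; viability % = (Flu treated − medium)/(Flu untreated − medium) ×100; triplicate.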

[22] = tested on: SF-539; assay: Cytotoxicity against human SF539 cells after 48 hrs by SRB assay; conditions: SF-539, 48 h; for CC50: read-out: LC50 (the source's name); how it was run: as §1
[23] = tested on: SK-OV-3; assay: Cytotoxicity against human SKOV3 cells after 48 hrs by SRB assay; conditions: SK-OV-3, 48 h; how it was run: as §1
[24] = tested on: NCI-H23; assay: Cytotoxicity against human NCI-H23 cells after 48 hrs by SRB assay; conditions: NCI-H23, 48 h; for CC50: read-out: LC50 (the source's name); how it was run: as §1
[25] = tested on: NCI-H522; assay: Cytotoxicity against human NCI-H522 cells after 48 hrs by SRB assay; conditions: NCI-H522, 48 h; for CC50: read-out: LC50 (the source's name); how it was run: as §1
[26] = tested on: MDA-MB-468; assay: Cytotoxicity against human MDA-MB-468 cells after 48 hrs by SRB assay; conditions: MDA-MB-468, 48 h; how it was run: as §1
[27] = tested on: SR; assay: Cytotoxicity against human SR cells after 48 hrs by SRB assay; how it was run: as §2
[28] = tested on: HCT-116; assay: Cytotoxicity against human HCT116 cells after 48 hrs by SRB assay; conditions: HCT-116, 48 h; how it was run: as §1
[29] = tested on: Hs-578T; assay: Cytotoxicity against human Hs578T cells after 48 hrs by SRB assay; how it was run: as §1
[30] = tested on: Malme-3M; assay: Cytotoxicity against human MALME-3M cells after 48 hrs by SRB assay; how it was run: as §1
[31] = tested on: SK-MEL-5; assay: Cytotoxicity against human SK-MEL-5 cells after 48 hrs by SRB assay; conditions: SK-MEL-5, 48 h; how it was run: as §1
[32] = tested on: BT-549; assay: Cytotoxicity against human BT549 cells after 48 hrs by SRB assay; conditions: BT-549, 48 h; how it was run: as §1
[33] = tested on: NCI/ADR-RES; assay: Cytotoxicity against human NCI/ADR-RES cells after 48 hrs by SRB assay; conditions: for CC50: read-out: LC50 (the source's name); how it was run: as §1
[34] = tested on: OVCAR-3; assay: Cytotoxicity against human OVCAR3 cells after 48 hrs by SRB assay; conditions: OVCAR-3, 48 h; how it was run: as §1
[35] = tested on: CCRF-CEM; assay: Cytotoxicity against human CCRF-CEM cells after 48 hrs by SRB assay; how it was run: as §1

O=CN1N=C(c2ccc(Nc3ccnc4cc(Cl)ccc34)cc2)CC1c1ccc(Cl)cc1 (centres undefined)
GI50 [1]: 1000 nM | CC50 [1]: > 100000 nM | GI50 [2]: 380 nM | CC50 ([2]; read-out: LC50 (the source's name)): > 100000 nM | GI50 [3]: 200 nM | LC50 [3]: > 100000 nM | GI50 [4]: 530 nM | LC50 [4]: > 100000 nM | GI50 [5]: 480 nM | CC50 [5]: > 100000 nM | GI50 [6]: 910 nM | LC50 [6]: > 100000 nM | GI50 [7]: 1940 nM | LC50 (concentration killing 50% of cells) [7]: > 100000 nM | GI50 [8]: > 100000 nM | CC50 [8]: > 100000 nM | GI50 [9]: 9570 nM | LC50 (concentration giving 50% cell loss vs time zero) [9]: > 100000 nM | GI50 [10]: 590 nM | LC50 [10]: > 100000 nM | GI50 [11]: 1430 nM | LC50 (concentration killing 50% of cells present at time zero) [11]: > 100000 nM | GI50 [12]: 620 nM | CC50 [12]: > 100000 nM | GI50 [13]: 6480 nM | LC50 [13]: > 100000 nM | GI50 [14]: 510 nM | CC50 [14]: > 100000 nM | GI50 [15]: 6460 nM | LC50 [15]: > 100000 nM | GI50 [16]: 480 nM | LC50 [16]: > 100000 nM | GI50 [17]: 420 nM | LC50 (50% net cell kill) [17]: > 100000 nM | GI50 [18]: 580 nM | LC50 (concentration killing 50% of cells relative to time zero) [18]: > 100000 nM | GI50 [19]: 1300 nM | LC50 [19]: > 100000 nM | GI50 [20]: 270 nM | LC50 [20]: > 100000 nM | inhibition at 20 µg/mL [21]: 1.1% | GI50 [22]: 580 nM | CC50 [22]: > 100000 nM | GI50 [23]: 570 nM | LC50 (concentration killing 50% of cells) [23]: > 100000 nM | GI50 [24]: 2770 nM | CC50 [24]: > 100000 nM | GI50 [25]: 390 nM | CC50 [25]: > 100000 nM | GI50 [26]: 320 nM | LC50 [26]: > 100000 nM | GI50 [27]: 320 nM | LC50 [27]: > 100000 nM | GI50 [28]: 500 nM | LC50 [28]: > 100000 nM | GI50 [29]: 3930 nM | LC50 (50% net cell kill) [29]: > 100000 nM | LC50 [30]: > 100000 nM | GI50 [31]: 810 nM | LC50 (concentration killing 50% of cells present at time zero) [31]: > 100000 nM | GI50 [32]: 4770 nM | LC50 (50% net cell kill vs time zero) [32]: > 100000 nM | GI50 [33]: 360 nM | CC50 [33]: > 100000 nM | GI50 [34]: 350 nM | LC50 [34]: > 100000 nM

COc1cccc2c1C(=O)c1c(O)c3c(c(O)c1C2=O)C[C@@](O)(C(=O)CO)C[C@@H]3O[C@H]1C[C@H](N)[C@H](O)[C@H](C)O1 [DOXORUBICIN]
GI50 [1]: 80 nM | CC50 [1]: 100000 nM | GI50 [2]: 120 nM | GI50 [3]: 250 nM | GI50 [4]: 30 nM | GI50 [5]: 30 nM | CC50 [5]: 51300 nM | GI50 [6]: 130 nM | GI50 [7]: 110 nM | GI50 [8]: 100 nM | CC50 [8]: 1900 nM | GI50 [9]: 180 nM | GI50 [10]: 20 nM | GI50 [11]: 510 nM | GI50 [12]: 180 nM | CC50 [12]: 4050 nM | GI50 [13]: 370 nM | GI50 [14]: 40 nM | CC50 [14]: 30600 nM | GI50 [15]: 410 nM | GI50 [35]: 80 nM | GI50 [16]: 320 nM | GI50 [17]: 70 nM | GI50 [18]: 6460 nM | GI50 [19]: 490 nM | GI50 [20]: 100 nM | GI50 [22]: 120 nM | CC50 [22]: 27200 nM | GI50 [23]: 220 nM | GI50 [24]: 150 nM | CC50 [24]: 13200 nM | GI50 [25]: 30 nM | CC50 [25]: 2800 nM | GI50 [26]: 50 nM | GI50 [27]: 30 nM | GI50 [28]: 80 nM | GI50 [29]: 330 nM | GI50 [30]: 120 nM | GI50 [31]: 80 nM | GI50 [32]: 230 nM | GI50 [33]: 7160 nM | CC50 [33]: 100000 nM | GI50 [34]: 390 nM
